Measurements published in ChEMBL document CHEMBL1143929, “Synthesis and antiprotozoal activity of novel bis-benzamidino imidazo[1,2-a]pyridines and 5,6,7,8-tetrahydro-imidazo[1,2-a]pyridines” (Bioorg Med Chem, 2008).

Tests used:
[1] = tested on: Trypanosoma brucei rhodesiense; test: Antiprotozoan activity against Trypanosoma brucei rhodesiense STIB900; type: functional, organism-based
[2] = tested on: Trypanosoma brucei rhodesiense; test: Antitrypanosomal activity against Trypanosoma brucei rhodesiense STIB900 infected mouse model assessed as survival at 25 mg/kg, po after 4 days; type: functional
Summary of the method: (§1)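 Acute African trypanosomiasis model in mice infected with T. b. rhodesiense STIB900. Diamidines were given intraperitoneally and prodrugs orally, dosed over 4 days. Read-outs were cures (mice surviving parasite-free for 60 days, out of 4) and average days of survival, compared against untreated infected controls.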

Plasmodium falciparum = test: Antiprotozoal activity against Plasmodium falciparum K1; type: functional, organism-based
L6 = test: Cytotoxicity against rat L6 cells; type: cell-based
[3] = tested on: Trypanosoma brucei rhodesiense; test: Antitrypanosomal activity against Trypanosoma brucei rhodesiense STIB900 infected mouse model assessed as survival at 5 mg/kg, ip after 4 days; type: functional; conditions: route intraperitoneal; summary of the method: as §1
[4] = Binding affinity to DNA
[5] = tested on: Trypanosoma brucei rhodesiense; test: Antitrypanosomal activity against Trypanosoma brucei rhodesiense STIB900 infected mouse model assessed as survival at 20 mg/kg, ip after 4 days; type: functional; conditions: route intraperitoneal; summary of the method: as §1
[6] = tested on: Trypanosoma brucei rhodesiense; test: Antitrypanosomal activity against Trypanosoma brucei rhodesiense STIB900 infected mouse model assessed as survival at 5 mg/kg, po after 4 days; type: functional; summary of the method: as §1

SMILES | IC50 [1] [nM] | Survival [2] [days] | IC50 (Plasmodium falciparum) [nM] | IC50 (L6) [nM] | Survival [3] [days] | Kd [4] [nM] | Survival [5] [days] | Survival [6] [days]
CO/N=C(\N)c1ccc(-c2cn3cc(-c4ccc(/C(N)=N\OC)cc4)nc3c(C)c2C)cc1 | 7210 | 15.5 | 3250 | – | – | – | – | –
Cc1c(-c2ccc(C(=N)N)cc2)cn2cc(-c3ccc(C(=N)N)cc3)nc2c1C | 15 | – | 63 | 4700 | >39.5 | – | – | –
CO/N=C(\N)c1ccc(-c2ccc3nc(-c4ccc(/C(N)=N\OC)cc4)cn3c2)cc1 | 825 | 10.75 | 181 | 6900 | – | – | – | –
N=C(N)c1ccc(-c2ccc(-c3ccc(C(=N)N)cn3)o2)cc1 | 6.5 | – | 6.5 | – | >54.5 | – | – | –
Cc1cc2nc(-c3ccc(C(=N)N)cc3)cn2cc1-c1ccc(C(=N)N)cc1 | 13 | – | 27 | 6800 | >37.25 | – | – | –
N=C(N)c1ccc(-c2cn3c(n2)CCC(c2ccc(C(=N)N)cc2)C3)cc1 (stereo not given) | 14 | – | 85 | 8900 | 31.25 | 250 | >60 | –
CONC(=N)c1ccc(-c2ccc(-c3ccc(C(=N)NOC)cc3)o2)cc1 [PAFURAMIDINE] | – | >60 | – | – | – | – | – | –
CO/N=C(\N)c1ccc(-c2cc(C)c3nc(-c4ccc(/C(N)=N\OC)cc4)cn3c2)cc1 | 2370 | >20.25 | 614 | 9500 | – | – | – | –
CO/N=C(\N)c1ccc(-c2cn3cc(-c4ccc(/C(N)=N\OC)cc4)nc3cc2C)cc1 | 1740 | 14.5 | 880 | 17000 | – | – | – | –
Cc1cc(-c2ccc(C(=N)N)cc2)cn2cc(-c3ccc(C(=N)N)cc3)nc12 | 38 | – | 23 | 7400 | 14.75 | – | – | –
N=C(N)c1ccc(-c2ccc3nc(-c4ccc(C(=N)N)cc4)cn3c2)cc1 | 7.5 | – | 92 | 2500 | – | 20 | 22 | –
CO/N=C(\N)c1ccc(-c2ccc(-c3ccc(/C(N)=N/OC)cn3)o2)cc1 | – | >60 | – | – | – | – | – | >60
N=C(N)c1ccc(-c2ccc(-c3ccc(C(=N)N)cc3)o2)cc1 [FURAMIDINE] | – | – | – | – | 35.5 | – | – | –
